{"data": "Measurements pooled from the literature", "target": "NAD-dependent protein deacetylase sirtuin-1 (SIRT1, Homo sapiens, UniProt Q96EB6)", "read-out": "enzyme activity", "action": "inhibitor", "Sequence (Q96EB6 193-741, as in one of the studies)": "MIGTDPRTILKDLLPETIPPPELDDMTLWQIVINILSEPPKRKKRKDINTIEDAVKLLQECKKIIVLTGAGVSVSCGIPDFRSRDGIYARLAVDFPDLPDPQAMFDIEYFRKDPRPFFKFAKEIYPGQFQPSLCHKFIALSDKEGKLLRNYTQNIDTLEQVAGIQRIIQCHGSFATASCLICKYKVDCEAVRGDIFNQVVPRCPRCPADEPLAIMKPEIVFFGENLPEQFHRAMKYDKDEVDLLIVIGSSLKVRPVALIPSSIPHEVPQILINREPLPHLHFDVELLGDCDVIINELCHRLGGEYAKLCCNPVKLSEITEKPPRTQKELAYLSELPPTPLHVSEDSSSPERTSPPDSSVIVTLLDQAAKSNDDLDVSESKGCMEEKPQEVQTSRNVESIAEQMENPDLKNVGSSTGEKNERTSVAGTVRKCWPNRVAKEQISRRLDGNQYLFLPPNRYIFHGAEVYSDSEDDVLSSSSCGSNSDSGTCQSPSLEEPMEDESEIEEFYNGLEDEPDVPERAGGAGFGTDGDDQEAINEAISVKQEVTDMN"}
{"Compound": "CC(=S)NCCCC[C@H](NC(=O)OCc1ccccc1)C(=O)N[C@@H](Cc1c[nH]c2ccccc12)C(=O)N[C@@H](CCC(=O)O)C(N)=O", "setting": "1 µM", "inhibition": "83%"}
{"Compound": "NC(=O)CCNC(=S)NCCCC[C@H](NS(=O)(=O)c1cccc(F)c1)C(=O)N[C@@H](Cc1c[nH]c2ccccc12)C(=O)NC1CCC1", "setting": "10 µM", "inhibition": "3%"}
{"Compound": "CCCCC[C@@H]1CC(=O)c2cc(Cl)cc(Br)c2O1", "assay": "fluorescence", "setting": "200 µM", "inhibition": "5.3%"}
{"Compound": "CCCCCCCCCCCCNC(=S)NCCCC[C@H](NC(=O)OCc1ccccc1)C(=O)N[C@@H](Cc1c[nH]c2ccccc12)C(=O)N[C@@H](CCCNC(=N)N)C(N)=O", "setting": "1 µM", "inhibition": "52%"}
{"Compound": "O=C(NC1CCC1)[C@H](Cc1c[nH]c2ccccc12)NC(=O)[C@H](CCCCNC(=S)NCCc1nnn[nH]1)NS(=O)(=O)c1cccc(F)c1", "setting": "10 µM", "inhibition": "17%"}
{"Compound": "Ic1cccc2cnccc12", "setting": "10 µM", "inhibition": "2%"}
{"Compound": "CCCCCC1C=Cc2cc(Cl)cc(Br)c2O1 (stereo not shown)", "assay": "fluorescence", "setting": "200 µM", "inhibition": "7.1%"}
{"Compound": "O=C(NC1CCC1)[C@H](Cc1c[nH]c2ccccc12)NC(=O)[C@H](CCCCNC(=S)NCc1n[nH]c(=S)o1)NS(=O)(=O)c1cccc(F)c1", "setting": "30 µM", "inhibition": "37%"}
{"Compound": "Cc1ccc(C(=O)Nc2ccc(S(=O)(=O)O)c3cc(S(=O)(=O)O)cc(S(=O)(=O)O)c23)cc1NC(=O)c1cccc(NC(=O)Nc2cccc(C(=O)Nc3cc(C(=O)Nc4ccc(S(=O)(=O)O)c5cc(S(=O)(=O)O)cc(S(=O)(=O)O)c45)ccc3C)c2)c1", "setting": "10 µM", "inhibition": "74%"}
{"Compound": "CCCCCC1CC(=O)c2ccc(F)cc2O1 (stereo not shown)", "assay": "fluorescence", "setting": "200 µM", "inhibition": "3.8%"}
